Reference: article PMC3428507 (Journal of molecular biology, 2012)
Values belong to the molecule of their own block, whether it stands above or below them.

Columns and labels:
[1] = test system: Pf1 PHD1/MBD (residues 48–241); assay: NMR of 15N-labeled Pf1 PHD1/MBD with MRG15 proteins; type: binding, human
[2] = test system: Pf1 PHD1 (residues 48–116); assay: NMR of 15N-labeled Pf1 PHD1 with full-length MRG15 and Pf1 MBD; type: binding, human; conditions: 1:1 mixture with full-length MRG15; pH 7.5, 25 °C
H3 (1-42) = assay: 15N-labeled H3; type: binding, human; conditions: 80 μM 15N-H3, 2 equivalents unlabeled Pf1 PHD1; 20 mM Tris-d11 pH 6.0, 50 mM NaCl, 10 μM ZnSO4, 15 mM DTT, 25 °C
Pf1 PHD1 = Pf1 PHD1 (Homo sapiens, UniProt Q96QT6); assay: NMR of mixture of 15N-MRG15 CD and 15N-Pf1 PHD1; type: binding; conditions: 1:1 mixture, absence of histone targets
In short: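 Both proteins were recombinant, expressed in E. coli BL21(DE3) and uniformly 15N-labelled by growth in M9 minimal medium with 15N-ammonium sulfate. They were purified by affinity resin, TEV cleavage and reversed-phase HPLC, then lyophilized; labelling was confirmed by ESI-MS. Pf1 PHD1 was refolded in 6 M Gdn-HCl with 50 mM DTT (42 °C, 5 h), given ZnSO4, and gel-filtered. Concentrations were measured spectrophotometrically.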

B1: full-length MRG15: full-length MRG15 (residues 1–323) (protein)
chain: MAPKQDPKPKFQEGERVLCFHGPLLYEAKCVKVAIKDKQVKYFIHYSGWNKNWDEWVPESRVLKYVDTNLQKQRELQKANQEQYAEGKMRGAAPGKKTSGLQQKNVEVKTKKNKQKTPGNGDGGSTSETPQPPRKKRARVDPTVENEETFMNRVEVKVKIPEELKPWLVDDWDLITRQKQLFYLPAKKNVDSILEDYANYKKSRGNTDNKEYAVNEVVAGIKEYFNVMLGTQLLYKFERPQYAEILADHPDAPMSQVYGAPHLLRLFVRIGAMLAYTPLDEKSLALLLNYLHDFLKYLAKNSATLFSASDYEVAPPEYHRKAV
modifications: left off: His tag (from the vector pMCSG7), end not stated, state not stated
- effect on 15N-Pf1 PHD1/MBD spectrum ([1]; equimolar, 20 mM Tris pH 7.5, 50 mM NaCl, 10 μM ZnSO4, 15 mM DTT, 0.2% NaN3, 25 °C): disappearance of most of the resonances belonging to the PHD1 domain
- effect on 15N-PHD1 spectrum without Pf1 MBD [2]: little or no perturbations compared to the apo-PHD1

B2: PHD1: human Pf1 PHD1 domain (residues 48–116) (protein)
chain: RRSGRATNHDSCDSCKEGGDLLCCDHCPAAFHLQCCNPPLSEEMLPPGEWMCHRCTVRRKKREQKKELG
modifications: left off: GST, end not stated, cleaved
- perturbation of H3 (1-42) resonances (H3 (1-42)): The amide resonances of Thr3 and Lys4 were broadened beyond detection upon PHD1 addition while that of Thr6 was significantly broadened

- direct interaction of MRG15 CD and Pf1 PHD1 (Pf1 PHD1): largely unperturbed
B3: MRG15 CD: MRG15 CD (residues 1–90) (protein)
chain: MAPKQDPKPKFQEGERVLCFHGPLLYEAKCVKVAIKDKQVKYFIHYSGWNKNWDEWVPESRVLKYVDTNLQKQRELQKANQEQYAEGKMR
modifications: left off: His6, N-terminal, cleaved
- involvement of MRG15 CD in PHD1 interactions ([1]; 1D 1H NMR of Pf1 PHD1/MBD-MRG15 complex (Supp. Fig. S4)): appeared to be not involved in PHD1 interactions
